Here are results for 83 compounds from PubChem BioAssay AID1217 (Sanford-Burnham Center for Chemical Genomics, 2008).

Structures are written as SMILES. Among all 190,000 compounds or so, about 1,300 (0.68%) were called active. This excerpt belongs to a sample that is enriched for actives. A number with no mark means an inactive call.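 The calls were made as follows: active = primary screen inhibition at 20 µM above a set limit (cut at about 50% in these data); inactive = the rest.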

The experiment concerns diaphorase (Clostridium kluyveri). Briefly: compounds blocking diaphorase resazurin reduction – biochemical, uHTS, resorufin fluorescence, counter-screen for diaphorase-coupled primary assays, primary screen (AID 1217).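 Also: plate controls were DMSO with full reaction for no effect and wells lacking NADH for full effect.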 The conditions noted are these: diaphorase resazurin-to-resorufin fluorescence, NADH, 16 min; at 20 µM; active compounds read high; bacterial (C. kluyveri) enzyme, not human. The procedure, abridged:
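controls = No-NADH positive control and DMSO neutral control | system = Clostridium kluyveri diaphorase enzyme | timing = reaction incubation of 16 min at room temperature | signal = resorufin fluorescence 544/590 nm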
Regarding `O=C(COc1ccc(Cl)cc1)NCc1nnc(SCC(=O)NCC2CCCO2)o1` (stereo not drawn), the inhibition was 3.2%.

Regarding `O=C(COC(=O)/C=C/c1ccc(S(=O)(=O)N2CCCCCC2)cc1)NCc1ccccc1Cl`, the inhibition was 7.9%.

Regarding `CC(C)CCN1CCN(Cc2cn[nH]c2C2CCCCC2)CC1CCO` (stereo not drawn), the inhibition is 8.8%.

Turning to `C(=N/Nc1cc(N2CCOCC2)nc(N2CCOCC2)n1)/c1ccccc1`, the inhibition was 65.9% (active).

For the compound `COc1ccc(OC)c2[nH]c(=O)c(CCNC(=O)C(=O)c3c[nH]c4ccccc34)cc12`, the inhibition was 66.1% (active).

On to `Fc1ccccc1N=C1Nc2cccc3cccc1c23`, for which the inhibition is 12.1%.

As to `CN(C(=O)CSc1nnc(Nc2ccccc2)s1)C1CCS(=O)(=O)C1` (stereo not drawn), the inhibition is 15%.

Consider `Cc1ccc(NC(=O)c2sc3nc(N)c(C#N)cc3c2N)cc1`, for which the inhibition was 18.4%.

In the case of `Clc1ccccc1CSc1nnc(-c2ccco2)c(-c2ccco2)n1`, the inhibition is 46.2%.

Turning to `CCOC(=O)C1CCN(C(=O)C2(NC(=O)Nc3cccc(F)c3)CCCCC2)CC1`, the inhibition was -16.4%.

As for `Oc1ccc(/C=N/Nc2ccc(C(F)(F)F)cn2)cc1O`, the inhibition is 53.7% (active).

In the case of `CCCn1c(SCC(=O)N2CCc3ccccc32)nnc1-c1ccncc1`, the inhibition is 6.2%.

In the case of `Cc1[nH]n(-c2ccc(Cl)cc2)c(=O)c1/C=N/n1c(C)nc2ccccc2c1=O`, the inhibition is -6.7%.

As to `COc1ccc(/C=C(\NC(=O)c2ccc(OC)c(OC)c2)C(=O)NCCc2c[nH]c3ccccc23)cc1`, the inhibition was 13.6%.

In the case of `CC(=O)Nc1cccc(-c2nc3ccccc3s2)c1C`, the inhibition was 6.8%.

As for `Cc1ccc(NS(=O)(=O)c2ccc(C)c(NC(=O)COc3ccc4ccccc4c3)c2)c(C)c1`, the inhibition is 30.9%.

On to `Cc1ccc(CNC(=O)Cn2c(=O)c3sccc3n(Cc3cccc([N+](=O)[O-])c3)c2=O)cc1`, for which the inhibition is -2.4%.

For the compound `O=C(Cc1ccccc1)NCC1OCCc2ccccc21` (stereo not drawn), the inhibition was 24.1%.

`OC(COCc1ccco1)CN1CCN(c2ccccc2)CC1` (stereo not drawn): the inhibition is 3.1%.

As for `O=C(CCN1CCN(c2ccccc2)CC1)NNC(=S)Nc1ccccc1`, the inhibition is 20.6%.

Take `CN1C(=O)C(CC(=O)Nc2ccccc2)S/C1=N/c1nccs1` (stereo not drawn): the inhibition was -11.3%.

As for `COC(=O)c1ccc(CSc2nc3ccccc3c(=O)n2-c2cccc(OC)c2)o1`, the inhibition was 39.9%.

On to `CC(C)(C)C1CCC(C(=O)Nc2cccnc2)CC1` (stereo not drawn), for which the inhibition is 6.1%.

Consider `CCOc1ccc(CN2CCN(Cc3ccc(C)o3)CC2CCO)cc1` (stereo not drawn), for which the inhibition is -6.4%.

Turning to `CN(C)CCN=c1cc(-c2ccccc2)oc2ccc(Cl)cc12`, the inhibition is -1.4%.

`COCCCNC(=O)Cn1c(=O)n(Cc2ccccc2Cl)c(=O)c2cc(OC)c(OC)cc21`: the inhibition is 9.4%.

For the compound `CN(C)c1nc(-c2cccnc2)nc(-c2ccc(Cl)cc2)c1C#N`, the inhibition is -10.7%.

Regarding `CCN(CC)c1ccc2oc(=O)c(C)nc2c1`, the inhibition is 62.3% (active).

Consider `CCOC(=O)C1=NOC(Cn2cc(C(C)=O)c(=O)[nH]c2=O)C1` (stereo not drawn), for which the inhibition is 2.6%.

As to `COc1ccc(N(C(=O)c2ccc(C)cc2)S(=O)(=O)c2cccs2)cc1`, the inhibition is 18.3%.

In the case of `CCCCCC(=O)Nc1ccc(C(=O)N/N=C/c2ccc([N+](=O)[O-])cc2)cc1`, the inhibition was 4.9%.

Consider `COc1ccc(S(=O)(=O)Nc2cccnc2)c(Cl)c1Cl`, for which the inhibition was 77.2% (active).

Take `O=C(CCn1ccc([N+](=O)[O-])n1)Nc1nccs1`: the inhibition is 9.2%.

Take `CCn1c(O)c(N=NC(=O)c2cccc(S(=O)(=O)N3CCCCC3)c2)c2ccccc21`: the inhibition is 29.2%.

Take `CCc1ccc(NC2Nc3cc(C)nn3S2)cc1` (stereo not drawn): the inhibition is 8.9%.

For the compound `Cc1ccc2[nH]c(=O)c(-c3nc4c(C)cccn4c3NCc3ccco3)cc2c1`, the inhibition was 51.5% (active).

For `COc1cccc(CNn2cn[nH]c2=S)c1OCc1ccccc1`, the inhibition was 79.8% (active).

Regarding `Cc1noc(/C=C/c2ccco2)c1S(=O)(=O)N1CCC(C(=O)Nc2ccc(Cl)cn2)CC1`, the inhibition was 14.1%.

On to `Cc1coc2c(O)cc3c(c12)OC1(N2CCCCC2)C(=O)NCCCC31` (stereo not drawn), for which the inhibition is 56.1% (active).

In the case of `Cc1cccc(N2CCC(NCc3c(C(=O)N4CCCCC4)nc4c(C)cccn34)CC2)c1`, the inhibition is -5.4%.

Turning to `Cc1ccnc(Nc2nc3ccccc3s2)n1`, the inhibition was -16.3%.

In the case of `CCN(C(=O)COC(=O)c1ccc(COc2ccc3c(C)cc(=O)oc3c2)cc1)C1CCS(=O)(=O)C1` (stereo not drawn), the inhibition is 0.7%.

As to `O=C1CCCC2=C1C(c1cccs1)CC(=O)N2c1ccc(F)cc1` (stereo not drawn), the inhibition was 6.3%.

On to `CC(C)C(C)(C#N)NC(=O)CSc1nncn1-c1ccccc1` (stereo not drawn), for which the inhibition is 12.5%.

As for `COc1cc(CNCCN(C)C)ccc1OCc1c(F)cccc1Cl`, the inhibition was 3.9%.

Turning to `O=C(CSc1n[nH]c(-c2cccnc2)n1)Nc1ccnc2ccccc12`, the inhibition is 54% (active).

Consider `Cc1cccc(OP(=O)(Nc2c(C)n(C)n(-c3ccccc3)c2=O)Oc2cccc(C)c2)c1`, for which the inhibition was 14.1%.

With `O=C(NCc1ccccn1)c1cc(-c2ccccc2Cl)on1`, the inhibition is 4.9%.

Consider `Cc1cccc(C)c1NC(=O)CSc1nnc(-c2ccccc2)n1Cc1ccc2c(c1)OCO2`, for which the inhibition is -6.5%.

For the compound `CCn1c(O)c(N=NC2=NC(=O)CS2)c2cc(C)ccc21`, the inhibition was 86.4% (active).

Turning to `CCC1CCCCN1C(=O)CSc1nc2c(c(=O)n(C)c(=O)n2C)n1C` (stereo not drawn), the inhibition was 6.8%.

As for `COc1ccc(OC)c2[nH]c(=O)c(CCNC(=O)C(C)(C)C)cc12`, the inhibition was 2.9%.

For the compound `CCCn1c(C)cc(C(=O)COC(=O)c2c(C)nn(-c3ccccc3)c2C)c1C`, the inhibition is 18.9%.

Turning to `Cc1cc(OCC(=O)NC2CCN(C)CC2)ccc1[N+](=O)[O-]`, the inhibition was 3.6%.

On to `COc1ccc(C(=O)NC(=S)NNC(=O)CCc2ccccc2)cc1`, for which the inhibition is 54% (active).

Regarding `COc1cccc(NC(=O)c2ccc(S(=O)(=O)N(C)C)cc2)c1`, the inhibition was 5.6%.

In the case of `CCN(CC)c1ccc2cc(C(N)=O)/c(=N\NC(=O)c3ccncc3)oc2c1`, the inhibition was 25%.

Regarding `CC(Sc1nc2c([nH]c3ccccc32)c(=O)n1C)c1ccccc1` (stereo not drawn), the inhibition was 2.9%.

Take `NC(=O)c1sc2nc3c(c(-c4ccccc4)c2c1N)CCC3`: the inhibition was 36.8%.

Take `CCCc1[nH]nc2c1C(c1c(C)nn(-c3ccccc3)c1Cl)C(C#N)=C(N)O2` (stereo not drawn): the inhibition was 26.8%.

Consider `S=c1[nH]nc(-c2cccs2)n1/N=C/c1cccs1`, for which the inhibition was 51.3% (active).

Consider `COc1ccc2c(c1)C(C)=CC(C)(C)N2C(=O)Nc1ccccc1`, for which the inhibition is 74.3% (active).

In the case of `O=S(=O)(Nc1ccc2cn[nH]c2c1)c1ccccc1`, the inhibition is 6.9%.

On to `C/C(=N\N1CCN(Cc2ccc(C)cc2)CC1)c1ccco1`, for which the inhibition is 3.3%.

Consider `Cc1ccc2[nH]c(=O)c(CN3CCCCC3)c(-c3ccccc3)c2c1`, for which the inhibition is 68.3% (active).

For `Cc1nc(-c2ccccc2)cn2c1nc1ccccc12`, the inhibition is 16%.

Take `Cc1nn2c3ccccc3nc2n(C)c1=O`: the inhibition is 15.5%.

For `N#C/C=C(/c1ccc(F)cc1)N1CCOCC1`, the inhibition is 20.9%.

As for `CC(C)c1ccc(Nc2nnc(SCC(=O)c3nnc(-c4ccccc4)o3)s2)cc1`, the inhibition was 18.8%.

Take `CCN1CCN(C(c2cccnc2)c2cc(Cl)c3cccnc3c2O)CC1` (stereo not drawn): the inhibition is 54.7% (active).

Turning to `CC(=O)C1=C(O)C(=O)N(c2cccnc2)C1c1ccc([N+](=O)[O-])cc1` (stereo not drawn), the inhibition is 9.5%.

As to `O=C(CSc1ncn[nH]1)Nc1ccnc2ccccc12`, the inhibition was -2.2%.

For `COc1cccc(-n2c(=S)[nH]c3c(oc4ccccc43)c2=O)c1`, the inhibition was 71.4% (active).

In the case of `Oc1ccccc1/C=N/n1c(-c2cccs2)n[nH]c1=S`, the inhibition is 35.3%.

Turning to `C=CCNC(=S)NNC(=O)COc1c(Cl)cc(Cl)cc1Cl`, the inhibition is 10.5%.

Consider `CCSC1=NCCN1S(=O)(=O)c1ccc(F)cc1`, for which the inhibition was -9.8%.

In the case of `CCc1cc(C(N)=O)c(NC(=O)c2ccc(OC)cc2)s1`, the inhibition is 21.1%.

Consider `CCOC(=O)N1CCN(C(=O)Cc2ccc(-n3c(=S)[nH]c4ccccc4c3=O)cc2)CC1`, for which the inhibition was 51.3% (active).

Regarding `COc1cc2sc(C)nc2cc1C`, the inhibition was 6%.

`O=C(CSc1ccc(-c2ccco2)nn1)NCc1ccc2c(c1)OCO2`: the inhibition was 18.6%.

For the compound `Cc1cc(C)cc(OCc2nnc(SCC(=O)Nc3ccccc3)o2)c1`, the inhibition is 8.2%.

As to `Cc1nccn1CC(=O)N/N=C/c1ccc(O)c(O)c1`, the inhibition was 50.4% (active).

With `Cc1csc(SCC(=O)Nc2sccc2C#N)n1`, the inhibition is -2.4%.
